Active and inactive are the calls of the source. No cut-off for these calls is given here. Square brackets hold non-standard residues; d marks the D form. Peptide text beside a SMILES is read from it. * marks the point of attachment. Dnp = O=[N+]([O-])c1ccc(*)c([N+](=O)[O-])c1; Gla = N[C@@H](CC(C(=O)O)C(=O)O)C(=O)O; Aad = N[C@@H](CCCC(=O)O)C(=O)O
Columns and labels:
Lipid bilayer [1] = test: Binding affinity to POPC large unilamellar vesicle at 1:300 ratio measured after 30 mins at pH 5 to 7.4 by tryptophan fluorescence spectroscopic analysis
In short: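 Peptide (7 μM final, from 20 μM stock in 5 mM sodium phosphate pH 8.0) with extruded 100 nm POPC LUVs at 1:300; pH set with HCl, 30 min RT before tryptophan emission spectra were recorded.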

MDA-MB-231 [2] = test: Induction of opsonization in human MDA-MB-231 cells assessed as increase in recruitment of anti-FITC antibody to cell surface at 1 uM measured after 5 to 10 mins at pH 6 to 7.4 by Alexa Fluor 647 conjugated anti-FITC antibody based flow cytometry; assay type: functional
In short: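 Cells in suspension (350000 MDA-MB-231) given 1 μM pH-adjusted conjugate for 5 or 10 min at 37 °C, pH 7.4 or 6.0, washed, then Alexa Fluor 647 anti-FITC mouse mAb in PBS/10% FBS 30 min at 4 °C, PFA-fixed. Flow cytometry, ≥3000 events; fold over pH 7.4 antibody-only cells; mean ± SEM, n = 3.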

[3] = Drug internalization in human MDA-MB-231 cells assessed as increase in fluorescence at 1 uM measured after 30 mins at pH 6 to 7.4 in presence of FITC-labeled anti-human IgG by flow cytometric method; assay type: ADME, cell-based; settings: mda-mb-231, pH 6, 0.5 h
In short: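 Control for specificity: MDA-MB-231 treated with 1 μM conjugate at pH 7.4 or 6.0 (5–10 min, 37 °C), washed, then incubated ± 25 μg/mL FITC anti-human IgG in PBS/10% FBS, 30 min at 4 °C, fixed, read by flow cytometry.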

MDA-MB-231 [4] = test: Induction of opsonization in human MDA-MB-231 cells assessed as increase in recruitment of anti-DNP antibody to cell surface at 1 uM measured after 5 to 10 mins at pH 6 to 7.4 by AlexaFluor-488-conjugated anti-DNP antibody based flow cytometry; assay type: functional
In short: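 Conjugate pre-incubated 1 h RT at 20 μM in 5 mM sodium phosphate pH 9.0, diluted, then pH adjusted with citrate buffer. MDA-MB-231 (350000 cells, suspension) exposed to 1 μM for 5 or 10 min, 37 °C, pH 7.4 or 6.0, washed, stained with 25 μg/mL anti-DNP-A488 30 min at 4 °C, PFA-fixed. Flow cytometry, ≥3000 events; fold over pH 7.4 antibody-only cells.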

Lipid bilayer [5] = test: Binding affinity to POPC large unilamellar vesicle at 1:300 ratio measured after 30 mins at pH 5 to 7.4 by circular dichroism spectroscopic analysis
In short: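 Peptide (20 μM stock in 5 mM sodium phosphate pH 8.0; 7 μM final) mixed with POPC LUVs (extruded, 100 nm pores) at 1:300, pH lowered with HCl, 30 min RT. Far-UV CD 260–200 nm in 0.1 cm cuvette, ≥5 scans averaged, liposome spectrum subtracted; expressed as mean residue molar ellipticity.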

| SMILES | Activity (Lipid bilayer [1]) | Activity (MDA-MB-231 [2]) | Drug uptake [3] | Activity (MDA-MB-231 [4]) | Activity (Lipid bilayer [5]) |
| --- | --- | --- | --- | --- | --- |
| CC[C@H](C)[C@H](NC(=O)[C@@H]1CCCN1C(=O)[C@H](CC(N)=O)NC(=O)[C@H](CCC(N)=O)NC(=O)[C@H](CCC(=O)O)NC(=O)[C@H](CSC1CC(=O)N(CCC(=O)NOCCOCCOCCOCCOCCOCCC(=O)NCCCNC(=O)c2ccc(-c3c4ccc(=O)cc-4oc4cc(O)ccc34)c(C(=O)O)c2)C1=O)NCC(N)=O)C(=O)N[C@@H](Cc1ccc(O)cc1)C(=O)N[C@@H](Cc1c[nH]c2ccccc12)C(=O)N[C@@H](C)C(=O)N[C@@H](CCCNC(=N)N)C(=O)N[C@@H](Cc1ccc(O)cc1)C(=O)N[C@@H](C)C(=O)N[C@@H](CC(=O)O)C(=O)N[C@@H](Cc1c[nH]c2ccccc12)C(=O)N[C@@H](CC(C)C)C(=O)N[C@@H](Cc1ccccc1)C(=O)N[C@H](C(=O)N[C@H](C(=O)N1CCC[C@H]1C(=O)N[C@@H](CC(C)C)C(=O)N[C@@H](CC(C)C)C(=O)N[C@@H](CC(C)C)C(=O)N[C@@H](CC(C)C)C(=O)N[C@@H](CC(=O)O)C(=O)N[C@@H](CC(C)C)C(=O)N[C@@H](C)C(=O)N[C@@H](CC(C)C)C(=O)N[C@@H](CC(C)C)C(=O)N[C@H](C(=O)N[C@@H](CC(=O)O)C(=O)N[C@@H](C)C(=O)N[C@@H](CC(=O)O)C(=O)N[C@@H](CCC(=O)O)C(=O)NCC(=O)N[C@H](C(=O)NCC(N)=O)[C@@H](C)O)C(C)C)[C@@H](C)O)[C@@H](C)O (stereo partly drawn) | Active | Active |  |  |  |
| CC[C@H](C)[C@H](NC(=O)[C@@H]1CCCN1C(=O)[C@H](CC(N)=O)NC(=O)[C@H](CCC(N)=O)NC(=O)[C@H](CCC(=O)O)NC(=O)[C@@H](N)CCCCNc1ccc([N+](=O)[O-])cc1[N+](=O)[O-])C(=O)N[C@@H](Cc1ccc(O)cc1)C(=O)N[C@@H](Cc1c[nH]c2ccccc12)C(=O)N[C@@H](C)C(=O)N[C@@H](CCCNC(=N)N)C(=O)N[C@@H](Cc1ccc(O)cc1)C(=O)N[C@@H](C)C(=O)N[C@@H](CC(=O)O)C(=O)N[C@@H](Cc1c[nH]c2ccccc12)C(=O)N[C@@H](CC(C)C)C(=O)N[C@@H](Cc1ccccc1)C(=O)N[C@H](C(=O)N[C@H](C(=O)N1CCC[C@H]1C(=O)N[C@@H](CC(C)C)C(=O)N[C@@H](CC(C)C)C(=O)N[C@@H](CC(C)C)C(=O)N[C@@H](CC(C)C)C(=O)N[C@@H](CC(=O)O)C(=O)N[C@@H](CC(C)C)C(=O)N[C@@H](C)C(=O)N[C@@H](CC(C)C)C(=O)N[C@@H](CC(C)C)C(=O)N[C@H](C(=O)N[C@@H](CC(=O)O)C(=O)N[C@@H](C)C(=O)N[C@@H](CC(=O)O)C(=O)N[C@@H](CCC(=O)O)C(=O)NCC(=O)N[C@H](C(=O)NCC(N)=O)[C@@H](C)O)C(C)C)[C@@H](C)O)[C@@H](C)O (H-K(Dnp)EQNPIYWARYADWLFTTPLLLLDLALLVDADEGTG-NH2) |  |  | Not Active | Active | Active |
| CC[C@H](C)[C@H](NC(=O)[C@@H]1CCCN1C(=O)[C@H](CC(N)=O)NC(=O)[C@H](CCC(N)=O)NC(=O)[C@H](CCC(=O)O)NC(=O)[C@@H](N)CCCCNc1ccc([N+](=O)[O-])cc1[N+](=O)[O-])C(=O)N[C@@H](Cc1ccc(O)cc1)C(=O)N[C@@H](Cc1c[nH]c2ccccc12)C(=O)N[C@@H](C)C(=O)N[C@@H](CCCNC(=N)N)C(=O)N[C@@H](Cc1ccc(O)cc1)C(=O)N[C@@H](C)C(=O)N[C@@H](CC(C(=O)O)C(=O)O)C(=O)N[C@@H](Cc1c[nH]c2ccccc12)C(=O)N[C@@H](CC(C)C)C(=O)N[C@@H](Cc1ccccc1)C(=O)N[C@H](C(=O)N[C@H](C(=O)N1CCC[C@H]1C(=O)N[C@@H](CC(C)C)C(=O)N[C@@H](CC(C)C)C(=O)N[C@@H](CC(C)C)C(=O)N[C@@H](CC(C)C)C(=O)N[C@@H](CCCC(=O)O)C(=O)N[C@@H](CC(C)C)C(=O)N[C@@H](C)C(=O)N[C@@H](CC(C)C)C(=O)N[C@@H](CC(C)C)C(=O)N[C@H](C(=O)N[C@@H](CC(=O)O)C(=O)N[C@@H](C)C(=O)N[C@@H](CC(=O)O)C(=O)N[C@@H](CCC(=O)O)C(=O)NCC(=O)N[C@H](C(=O)NCC(N)=O)[C@@H](C)O)C(C)C)[C@@H](C)O)[C@@H](C)O (H-K(Dnp)EQNPIYWARYA[Gla]WLFTTPLLLL[Aad]LALLVDADEGTG-NH2) |  |  | Not Active | Active | Active |

— ChEMBL document CHEMBL4354869, “pH-Dependent Grafting of Cancer Cells with Antigenic Epitopes Promotes Selective Antibody-Mediated Cytotoxicity” (J Med Chem, 2020)
